According to ChEMBL document CHEMBL1155986, “Discovery of 4H-pyrazolo[1,5-a]pyrimidin-7-ones as potent inhibitors of hepatitis C virus polymerase” (Bioorg Med Chem Lett, 2009):
pIC50: −log10 of the molar value.

Legend:
[1] = Inhibition of HCV NS5B deltaC55 polymerase assessed as [3H]GTP incorporation after 50 min by scintillation proximity assay; set-up: species or system Hepacivirus hominis
In short: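 NS5B Δ55 construct (6 nM) with biotinylated oligoG12/polyC template/primer, [3H]-GTP and unlabelled GTP, in 20 mM HEPES pH 7.3, 7.5 mM DTT, 10 mM MgCl2, 60 mM NaCl, BSA and RNasIN. Reactions ran 50 min at room temperature, were stopped with streptavidin SPA beads containing 100 mM EDTA, and were scintillation counted. IC50 came from single experiments over 11 twofold dilutions, accepted only if the positive internal control fell within its SD range.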

[2] = Inhibition of HCV NS5B deltaC21 polymerase assessed as [3H]GTP incorporation after 3 hrs by scintillation proximity assay; set-up: species or system Hepacivirus hominis; conditions: for pIC50: read-out: IC50
In short: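 Scintillation proximity assay with the NS5B Δ21 construct at 50 nM, using a polyC/oligoG template/primer with raised GTP and [3H]-GTP levels. The reaction ran 3 h at room temperature, and labelled GTP incorporation was read by scintillation counting.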

Hepatitis C virus = assay: Antiviral activity against HCV by cell-based replicon assay; assay type: functional, Hepacivirus hominis

SMILES | pIC50 [1] | pIC50 [2] | IC50 [2] | Activity (Hepatitis C virus) [µM]
COc1cccc(Oc2ccc(-c3[nH]c4cc(C(=O)O)nn4c(=O)c3C3CCCCC3)cc2)c1 | 6.05 | – | Not Active | –
COCCc1c(-c2ccc(OCc3ccccc3)cc2)[nH]c2cc(C(=O)O)nn2c1=O | 4.89 | 5.43 | – | –
O=C(O)c1cc2[nH]c(-c3ccc(OCc4ccccc4)cc3)c(CCC3CCCCC3)c(=O)n2n1 | 6.22 | 6.77 | – | –
O=C(O)c1cc2[nH]c(-c3ccc(OCc4ccccc4)cc3)c(CC3CCC3)c(=O)n2n1 | 5.06 | 5.55 | – | –
O=C(O)c1cc2[nH]c(-c3ccc(OCc4ccccc4)cc3)c(CCCc3ccccc3)c(=O)n2n1 | 5.23 | 5.60 | – | –
O=C(O)c1cc2[nH]c(-c3ccc(OCc4ccccc4)cc3)c(CC3CCCCC3)c(=O)n2n1 | 5.42 | 6.40 | – | –
O=C(N[C@@H](Cc1c[nH]c2ccccc12)C(=O)O)c1cc2[nH]c(-c3ccoc3)c(C3CCCCC3)c(=O)n2n1 | – | 7.22 | – | –
O=C(O)c1cc2[nH]c(-c3ccc(Oc4cccc(C(F)(F)F)c4)cc3)c(C3CCCCC3)c(=O)n2n1 | 6.03 | – | Not Active | –
O=C(O)c1cc2[nH]c(-c3ccc(Cc4ccccc4)cc3)c(C3CCCCC3)c(=O)n2n1 | 5.40 | 5.59 | – | –
O=C(O)c1cc2[nH]c(-c3ccc(Oc4cccc(Cl)c4)cc3)c(C3CCCCC3)c(=O)n2n1 | 5.48 | – | Not Active | –
C=CCCc1c(-c2ccc(OCc3ccccc3)cc2)[nH]c2cc(C(=O)O)nn2c1=O | 4.82 | 5.17 | – | –
O=C(N[C@@H](Cc1c[nH]c2ccccc12)C(=O)O)c1cc2[nH]c(-c3ccco3)c(C3CCCCC3)c(=O)n2n1 | – | 7.30 | – | 50
O=C(O)c1cc2[nH]c(-c3ccco3)c(C3CCCCC3)c(=O)n2n1 | 5.55 | 6.54 | – | –
C=CCc1c(-c2ccc(OCc3ccccc3)cc2)[nH]c2cc(C(=O)O)nn2c1=O | < 4.30 | < 4.90 | – | –
O=C(N[C@@H](Cc1c[nH]c2ccccc12)C(=O)O)c1cc2[nH]c(-c3cccs3)c(C3CCCCC3)c(=O)n2n1 | – | 6.70 | – | –
O=C(O)c1cc2[nH]c(-c3ccc(OCc4ccccc4)cc3)c(CCc3ccccc3)c(=O)n2n1 | 5.66 | 5.92 | – | –
O=C(N[C@@H](Cc1ccc(O)cc1)C(=O)O)c1cc2[nH]c(-c3ccco3)c(C3CCCCC3)c(=O)n2n1 | – | 7.15 | – | –
COc1ccc(-c2[nH]c3cc(C(=O)O)nn3c(=O)c2C2CCCCC2)cc1 | 5.41 | – | Not Active | –
O=C(O)c1cc2[nH]c(-c3ccc(OCc4cccc(OC(F)(F)F)c4)cc3)c(C3CCCCC3)c(=O)n2n1 | 5.66 | 5.82 | – | –
O=C(O)c1cc2[nH]c(-c3ccc(OCc4ccccc4)cc3)c(-c3ccccc3)c(=O)n2n1 | < 4.30 | < 4.90 | – | –
O=C(O)c1cc2[nH]c(-c3cccc(F)c3)c(C3CCCCC3)c(=O)n2n1 | 5.64 | 6.42 | – | –
O=C(N[C@@H](Cc1c[nH]cn1)C(=O)O)c1cc2[nH]c(-c3ccco3)c(C3CCCCC3)c(=O)n2n1 | – | 6.19 | – | –
O=C(O)c1cc2[nH]c(-c3ccc(OCc4cccc(C(F)(F)F)c4)cc3)c(C3CCCCC3)c(=O)n2n1 | 5.74 | 6.05 | – | –
O=C(O)c1cc2[nH]c(-c3ccc(OCc4ccccc4)cc3)c(C3CCCCC3)c(=O)n2n1 | 5.82 | 6.00 | – | –
O=C(NS(=O)(=O)Cc1ccccc1)c1cc2[nH]c(-c3ccco3)c(C3CCCCC3)c(=O)n2n1 | – | 6.74 | – | –

The next lines start with results.

pIC50 [1] | pIC50 [2] | IC50 [2] | SMILES | Activity (Hepatitis C virus) [µM]
5.48 | 5.51 | – | O=C(O)c1cc2[nH]c(-c3ccc(-c4ccccc4)cc3)c(C3CCCCC3)c(=O)n2n1 | –
4.82 | 5.02 | – | CC(C)Cc1c(-c2ccc(OCc3ccccc3)cc2)[nH]c2cc(C(=O)O)nn2c1=O | –
– | 6.17 | – | O=C(N[C@@H](Cc1ccc(O)cc1)C(=O)O)c1cc2[nH]c(-c3cccc(F)c3)c(C3CCCCC3)c(=O)n2n1 | –
5.20 | – | Not Active | O=C(O)c1cc2[nH]c(-c3ccc(Oc4ccccc4)cc3)c(C3CCCCC3)c(=O)n2n1 | –
– | 6.52 | – | O=C(N[C@H](Cc1ccc(O)cc1)C(=O)O)c1cc2[nH]c(-c3ccco3)c(C3CCCCC3)c(=O)n2n1 | –
5.24 | 5.82 | – | CC(C)CCc1c(-c2ccc(OCc3ccccc3)cc2)[nH]c2cc(C(=O)O)nn2c1=O | –
5.05 | 5.38 | – | O=C(O)c1cc2[nH]c(-c3ccc(OCc4ccccc4)cc3)c(Cc3ccccc3)c(=O)n2n1 | –
– | 6.70 | – | O=C(N[C@H](C(=O)O)c1ccc(O)cc1)c1cc2[nH]c(-c3ccco3)c(C3CCCCC3)c(=O)n2n1 | –
5.92 | 6.00 | – | COc1cccc(COc2ccc(-c3[nH]c4cc(C(=O)O)nn4c(=O)c3C3CCCCC3)cc2)c1 | –
5.19 | 5.96 | – | O=C(O)c1cc2[nH]c(-c3cccs3)c(C3CCCCC3)c(=O)n2n1 | –
– | 6.64 | – | O=C(N[C@@H](Cc1c[nH]c2ccccc12)C(=O)O)c1cc2[nH]c(-c3cccc(F)c3)c(C3CCCCC3)c(=O)n2n1 | –
5.00 | 5.46 | – | CC(C)=CCCc1c(-c2ccc(OCc3ccccc3)cc2)[nH]c2cc(C(=O)O)nn2c1=O | –
– | 6.57 | – | COC(=O)[C@H](Cc1c[nH]c2ccccc12)NC(=O)c1cc2[nH]c(-c3ccco3)c(C3CCCCC3)c(=O)n2n1 | –
< 4.90 | 5.00 | – | O=C(O)c1cc2[nH]c(-c3ccc(OCc4ccccc4)cc3)c(CC3CCCO3)c(=O)n2n1 (stereo not drawn) | –
